Assay results: ChEMBL document CHEMBL3046615, “Isolation of nematicidal compounds from Tagetes patula L. yellow flowers: structure-activity relationship studies against cyst nematode Heterodera zeae infective stage larvae” (2011)
Calls of active or inactive are those of the source. No cut-off for these calls is given here.

Assays:
Heterodera zeae [1] = experiment: Nematicidal activity against Heterodera zeae infective stage larvae assessed as nematode mortality at 2% under dark conditions measured 5 to 60 min post dose by stereoscopic microscopy; format: functional, organism-based
Method in brief: (§1)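 H. zeae freshly hatched second-stage juveniles, 100 per plate, three replicates, at 28 ± 2 °C under light or in a dark box. Dilutions are % of a stock: 30 mg/mL for extracts/fractions, 1 mg/mL for pure compounds. Methanol-, DMSO- or water-soluble samples were tested in glass cavity blocks. Petroleum ether-soluble samples were air-dried in the block and covered with agar pieces bearing cultured larvae. Mortality was followed over 5–60 min; each value is the mean of three experiments.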

Heterodera zeae [2] = experiment: Nematicidal activity against Heterodera zeae infective stage larvae assessed as nematode mortality at 0.125% under dark conditions measured 72 hr post dose by stereoscopic microscopy; format: functional
Method in brief: (§2)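 Freshly hatched H. zeae second-stage juveniles, 100 per Petri plate, three replicates. Samples in MeOH, DMSO or water were tested in glass cavity blocks; petroleum ether samples were dried onto the block and larvae transferred on agar pieces. Percentages are dilutions of 30 mg/mL stocks (extracts/fractions) or 1 mg/mL stocks (pure compounds). Incubated at 28 ± 2 °C in light or dark box; mortality averaged over three replicates.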

Heterodera zeae [3] = experiment: Nematicidal activity against Heterodera zeae infective stage larvae assessed as nematode mortality at 5% under light conditions measured 5 to 60 min post dose by stereoscopic microscopy; format: functional, organism-based; method in brief: as §1
Heterodera zeae [4] = experiment: Nematicidal activity against Heterodera zeae infective stage larvae assessed as nematode mortality at 0.25% under light conditions measured 24 hr post dose by stereoscopic microscopy; format: functional; method in brief: as §2
Heterodera zeae [5] = experiment: Nematicidal activity against Heterodera zeae infective stage larvae assessed as nematode mortality at 0.5% under dark conditions measured 5 to 60 min post dose by stereoscopic microscopy; format: functional, organism-based; method in brief: as §1
Heterodera zeae [6] = experiment: Nematicidal activity against Heterodera zeae infective stage larvae assessed as nematode mortality at 1% under light conditions measured 24 hr post dose by stereoscopic microscopy; format: functional; method in brief: as §2
Heterodera zeae [7] = experiment: Nematicidal activity against Heterodera zeae infective stage larvae assessed as nematode mortality at 0.25% under light conditions measured 48 hr post dose by stereoscopic microscopy; format: functional; method in brief: as §2
Heterodera zeae [8] = experiment: Nematicidal activity against Heterodera zeae infective stage larvae assessed as nematode mortality at 0.5% under dark conditions measured 48 hr post dose by stereoscopic microscopy; format: functional; method in brief: as §2
Heterodera zeae [9] = experiment: Nematicidal activity against Heterodera zeae infective stage larvae assessed as nematode mortality at 5% under dark conditions measured 5 to 60 min post dose by stereoscopic microscopy; format: functional, organism-based; method in brief: as §1
Heterodera zeae [10] = experiment: Nematicidal activity against Heterodera zeae infective stage larvae assessed as nematode mortality at 1% under light conditions measured 5 to 60 min post dose by stereoscopic microscopy; format: functional, organism-based; method in brief: as §1
Heterodera zeae [11] = experiment: Nematicidal activity against Heterodera zeae infective stage larvae assessed as nematode mortality at 0.5% under light conditions measured 5 to 60 min post dose by stereoscopic microscopy; format: functional, organism-based; method in brief: as §1
Heterodera zeae [12] = experiment: Nematicidal activity against Heterodera zeae infective stage larvae assessed as nematode mortality at 1% under dark conditions measured 5 to 60 min post dose by stereoscopic microscopy; format: functional, organism-based; method in brief: as §1
Heterodera zeae [13] = experiment: Nematicidal activity against Heterodera zeae infective stage larvae assessed as nematode mortality at 0.25% under light conditions measured 5 to 60 min post dose by stereoscopic microscopy; format: functional, organism-based; method in brief: as §1
Heterodera zeae [14] = experiment: Nematicidal activity against Heterodera zeae infective stage larvae assessed as nematode mortality at 0.125% under light conditions measured 48 hr post dose by stereoscopic microscopy; format: functional; method in brief: as §2
Heterodera zeae [15] = experiment: Nematicidal activity against Heterodera zeae infective stage larvae assessed as nematode mortality at 0.125% under dark conditions measured 24 hr post dose by stereoscopic microscopy; format: functional; method in brief: as §2
Heterodera zeae [16] = experiment: Nematicidal activity against Heterodera zeae infective stage larvae assessed as nematode mortality at 0.5% under light conditions measured 48 hr post dose by stereoscopic microscopy; format: functional; method in brief: as §2
Heterodera zeae [17] = experiment: Nematicidal activity against Heterodera zeae infective stage larvae assessed as nematode mortality at 0.5% under dark conditions measured 24 hr post dose by stereoscopic microscopy; format: functional; method in brief: as §2
Heterodera zeae [18] = experiment: Nematicidal activity against Heterodera zeae infective stage larvae assessed as nematode mortality at 0.25% under dark conditions measured 24 hr post dose by stereoscopic microscopy; format: functional; method in brief: as §2
Heterodera zeae [19] = experiment: Nematicidal activity against Heterodera zeae infective stage larvae assessed as nematode mortality at 1% under light conditions measured 48 hr post dose by stereoscopic microscopy; format: functional; method in brief: as §2
Heterodera zeae [20] = experiment: Nematicidal activity against Heterodera zeae infective stage larvae assessed as nematode mortality at 0.125% under dark conditions measured 5 to 60 min post dose by stereoscopic microscopy; format: functional, organism-based; method in brief: as §1
Heterodera zeae [21] = experiment: Nematicidal activity against Heterodera zeae infective stage larvae assessed as nematode mortality at 0.25% under dark conditions measured 48 hr post dose by stereoscopic microscopy; format: functional; method in brief: as §2
Heterodera zeae [22] = experiment: Nematicidal activity against Heterodera zeae infective stage larvae assessed as nematode mortality at 0.5% under light conditions measured 24 hr post dose by stereoscopic microscopy; format: functional; method in brief: as §2
Heterodera zeae [23] = experiment: Nematicidal activity against Heterodera zeae infective stage larvae assessed as nematode mortality at 0.25% under dark conditions measured 5 to 60 min post dose by stereoscopic microscopy; format: functional, organism-based; method in brief: as §1
Heterodera zeae [24] = experiment: Nematicidal activity against Heterodera zeae infective stage larvae assessed as nematode mortality at 0.125% under light conditions measured 5 to 60 min post dose by stereoscopic microscopy; format: functional, organism-based; method in brief: as §1
Heterodera zeae [25] = experiment: Nematicidal activity against Heterodera zeae infective stage larvae assessed as nematode mortality at 1% under dark conditions measured 24 hr post dose by stereoscopic microscopy; format: functional; method in brief: as §2
Heterodera zeae [26] = experiment: Nematicidal activity against Heterodera zeae infective stage larvae assessed as nematode mortality at 0.125% under light conditions measured 72 hr post dose by stereoscopic microscopy; format: functional; method in brief: as §2
Heterodera zeae [27] = experiment: Nematicidal activity against Heterodera zeae infective stage larvae assessed as nematode mortality at 0.25% under dark conditions measured 72 hr post dose by stereoscopic microscopy; format: functional; method in brief: as §2
Heterodera zeae [28] = experiment: Nematicidal activity against Heterodera zeae infective stage larvae assessed as nematode mortality at 0.125% under dark conditions measured 48 hr post dose by stereoscopic microscopy; format: functional; method in brief: as §2
Heterodera zeae [29] = experiment: Nematicidal activity against Heterodera zeae infective stage larvae assessed as nematode mortality at 2% under light conditions measured 5 to 60 min post dose by stereoscopic microscopy; format: functional, organism-based; method in brief: as §1
Heterodera zeae [30] = experiment: Nematicidal activity against Heterodera zeae infective stage larvae assessed as nematode mortality at 0.125% under light conditions measured 24 hr post dose by stereoscopic microscopy; format: functional; method in brief: as §2
Heterodera zeae [31] = experiment: Nematicidal activity against Heterodera zeae infective stage larvae assessed as nematode mortality at 1% under dark conditions measured 48 hr post dose by stereoscopic microscopy; format: functional; method in brief: as §2
Heterodera zeae [32] = experiment: Nematicidal activity against Heterodera zeae infective stage larvae assessed as nematode mortality at 0.25% under light conditions measured 72 hr post dose by stereoscopic microscopy; format: functional; method in brief: as §2

Structure (SMILES)	Activity (Heterodera zeae [1])	mortality (Heterodera zeae [2]) [%]	Activity (Heterodera zeae [3])	mortality (Heterodera zeae [4]) [%]	Activity (Heterodera zeae [5])	mortality (Heterodera zeae [6]) [%]	mortality (Heterodera zeae [7]) [%]	Activity (Heterodera zeae [9])	Activity (Heterodera zeae [10])	Activity (Heterodera zeae [11])	Activity (Heterodera zeae [12])	Activity (Heterodera zeae [13])	mortality (Heterodera zeae [14]) [%]	mortality (Heterodera zeae [15]) [%]	mortality (Heterodera zeae [16]) [%]	mortality (Heterodera zeae [17]) [%]	mortality (Heterodera zeae [18]) [%]	mortality (Heterodera zeae [19]) [%]	Activity (Heterodera zeae [20])	mortality (Heterodera zeae [21]) [%]	further results
CCCCCCCC/C=C\CCCCCCCC(=O)OC [METHYL OLEATE]	inactive	10	inactive	10	inactive	50	50	inactive	inactive	inactive	inactive	inactive	50	10	100	40	10	100	inactive	10	mortality (Heterodera zeae [8]): 100%; mortality (Heterodera zeae [22]): 50%; Activity (Heterodera zeae [23]): inactive; Activity (Heterodera zeae [24]): inactive; mortality (Heterodera zeae [25]): 50%; mortality (Heterodera zeae [26]): 100%; mortality (Heterodera zeae [27]): 10%; mortality (Heterodera zeae [28]): 10%; Activity (Heterodera zeae [29]): inactive; mortality (Heterodera zeae [30]): 10%; mortality (Heterodera zeae [31]): 100%; mortality (Heterodera zeae [32]): 100%
C[C@@H]1O[C@@H](OC[C@H]2O[C@@H](Oc3c(-c4ccc(O)c(O)c4)oc4cc(O)cc(O)c4c3=O)[C@H](O)[C@@H](O)[C@@H]2O)[C@H](O)[C@H](O)[C@H]1O [RUTIN]	inactive	70	inactive	0	inactive	100	100	inactive	inactive	inactive	inactive	inactive	100	0	100	100	0	100	inactive	70	mortality (Heterodera zeae [22]): 100%; Activity (Heterodera zeae [23]): inactive; Activity (Heterodera zeae [24]): inactive; mortality (Heterodera zeae [25]): 100%; mortality (Heterodera zeae [27]): 70%; mortality (Heterodera zeae [28]): 70%; Activity (Heterodera zeae [29]): inactive; mortality (Heterodera zeae [30]): 0%
